Tested on: RAN translation of r(G4C2)^exp
Assay: RAN translation assay in HEK293T cells co-transfected with
Type: cell-based
Details: read-out: IC50 for inhibition of RAN translation, approximate values
In short: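 HEK293T cells in DMEM/10% FBS at ~80% confluency were co-transfected with (G4C2)66-no ATG-GFP and an mCherry control plasmid, reseeded, and dosed 2 h later. After 24 h with compound, cells were lysed in 100 mM potassium phosphate pH 7.8 with 0.2% Triton X-100. GFP (ex 485/20, em 528/20) and mCherry (ex 530/25, em 590/35) were read, and the untransfected-cell-background-corrected GFP/mCherry ratio was used.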

IC50: ~300 nM
SMILES: Cc1c2ccnc(C(=O)NCCN(C)C)c2cc2c3cc(O)ccc3n(C)c12 [Compound 2]
